This note sets out measurements from ChEMBL document CHEMBL3352082, “Pyrazole derivatives as potent inhibitors of c-Jun N-terminal kinase: synthesis and SAR studies” (Bioorg Med Chem, 2014).

Assay [1] addresses c-Jun N-terminal kinase, JNK (Homo sapiens, UniProt P45983+P53779+P45984). As to the kind of experiment: Inhibition of JNK (unknown origin). Format: protein assay.
The target in assay [2] is Mitogen-activated protein kinase 8 (Homo sapiens, UniProt P45983). Put plainly: Inhibition of FLAG-tagged JNK-1 (unknown origin) transfected in African green monkey COS cells by SDS-PAGE analysis. Type of assay: cell-based. In a few lines:
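COS cells transfected with FLAG-tagged JNK-1 and exposed to 0.5 M sorbitol for 30 min to activate JNK-1. FLAG-JNK immunoprecipitated with GST-ATF2 substrate, and the precipitate pretreated with compound and incubated in buffer B. Phosphorylated substrate separated by SDS–PAGE, visualized by autoradiography and quantified by Cerenkov counting through a kinase profiler service.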

Assay [3] has as its system Rattus norvegicus. Put plainly: Antiinflammatory activity in po dosed rat paw edema model assessed as inhibition of carrageenan-induced paw edema administered 1 hr prior to carrageenan challenge measured after 3 hrs.
The test system of assay [4] is Rattus norvegicus. As to the kind of experiment: Antiinflammatory activity in po dosed rat paw edema model assessed as inhibition of carrageenan-induced paw edema administered 1 hr prior to carrageenan challenge measured after 1 hr. Background: Carrageenan injected into the paw causes an acute inflammation.
The subject of assay [5] is Rattus norvegicus. As to the kind of experiment: Antiinflammatory activity in po dosed rat paw edema model assessed as inhibition of carrageenan-induced paw edema administered 1 hr prior to carrageenan challenge measured after 2 hrs.
The test system of assay [6] is Rattus norvegicus. Put plainly: Antiinflammatory activity in po dosed rat paw edema model assessed as inhibition of carrageenan-induced paw edema administered 1 hr prior to carrageenan challenge measured after 4 hrs.
Assay [7] relates to Rattus norvegicus. Put plainly: Antiinflammatory activity in po dosed rat paw edema model assessed as inhibition of carrageenan-induced paw edema […] measured after 3 hrs. Format: functional. In a few lines:
(§1)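 Rats given test compounds as an oral suspension; 1 h later 1% carrageenan injected into the subplantar region of the right paw. Paw volume read by digital plethysmometer at 1, 2, 3 and 4 h. Reported as mean paw volume (mL) ± SEM with % inhibition; significance p <0.01 / p <0.05. Method after Winter et al.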

Assay [8] relates to Rattus norvegicus. As to the kind of experiment: Antiinflammatory activity in po dosed rat paw edema model assessed as inhibition of carrageenan-induced paw edema […] measured after 2 hrs. Type of assay: functional. An outline of the steps:
as §1

The test system of assay [9] is Rattus norvegicus. As to the kind of experiment: Antiinflammatory activity in po dosed rat paw edema model assessed as inhibition of carrageenan-induced paw edema […] measured after 4 hrs. Type of assay: functional. An outline of the steps:
as §1

Assay [10] has as its system Rattus norvegicus. Put plainly: Antiinflammatory activity in po dosed rat paw edema model assessed as inhibition of carrageenan-induced paw edema […] measured after 1 hr. Type of assay: functional. An outline of the steps: as §1
Assay [11] has as its system Rattus norvegicus. As to the kind of experiment: Antiinflammatory activity in rat paw edema model assessed as inhibition of carrageenan-induced paw edema at 50 mg/kg, po administered 1 hr post carrageenan challenge measured after 3 hrs. Type of assay: functional. The conditions noted are these: in the assay text read “1 hr prior to carrageenan challenge” for “1 hr post carrageenan challenge”. In a few lines: as §1

For assay [12], the system named is Rattus norvegicus. Put plainly: Antiinflammatory activity in rat paw edema model assessed as inhibition of carrageenan-induced paw edema at 50 mg/kg, po administered 1 hr post carrageenan challenge measured after 2 hrs. Format: functional. The conditions noted are these: in the assay text read “1 hr prior to carrageenan challenge” for “1 hr post carrageenan challenge”. In a few lines: as §1

For assay [13], the system named is Rattus norvegicus. Put plainly: Antiinflammatory activity in rat paw edema model assessed as inhibition of carrageenan-induced paw edema at 50 mg/kg, po administered 1 hr prior to carrageenan challenge measured after 4 hrs.
In assay [14] the test system is Rattus norvegicus. Put plainly: Antiinflammatory activity in rat paw edema model assessed as inhibition of carrageenan-induced paw edema at 50 mg/kg, po administered 1 hr post carrageenan challenge measured after 1 hr. The conditions noted are these: in the assay text read “1 hr prior to carrageenan challenge” for “1 hr post carrageenan challenge”. Type of assay: functional. In a few lines: as §1

Mitogen-activated protein kinase 8, sequence (P45983 whole entry): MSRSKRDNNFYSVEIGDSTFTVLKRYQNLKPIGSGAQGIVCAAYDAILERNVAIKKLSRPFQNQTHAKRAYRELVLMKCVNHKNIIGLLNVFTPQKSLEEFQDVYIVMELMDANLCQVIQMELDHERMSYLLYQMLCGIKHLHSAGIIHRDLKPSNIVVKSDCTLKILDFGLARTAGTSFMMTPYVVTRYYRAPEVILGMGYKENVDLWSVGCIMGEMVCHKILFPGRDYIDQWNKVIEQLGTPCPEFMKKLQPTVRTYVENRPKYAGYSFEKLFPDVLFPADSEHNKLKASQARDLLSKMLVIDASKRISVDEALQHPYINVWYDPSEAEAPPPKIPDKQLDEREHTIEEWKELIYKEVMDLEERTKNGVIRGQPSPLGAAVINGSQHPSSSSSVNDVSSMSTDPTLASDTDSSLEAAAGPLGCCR

Take `c1ccc2c(-c3ccncc3)n[nH]c2c1`: the pIC50 (usually −log10 of the IC50, conventionally taken in molar units) in assay [1] is recorded as 5.8.
With `O=C(Nc1ccccc1)c1cc(-c2ccccc2)[nH]n1`, the 50% inhibitory concentration (IC50) (in general, the concentration that gives 50% inhibition) in assay [2] turned out to be 9.6 µM. For the same molecule, the “inhibition (INH)” value with Rattus norvegicus [3] is on record as 45.64%; in the assay with Rattus norvegicus [4], 32.48%; with Rattus norvegicus [5], 35.02%; with Rattus norvegicus [6] it was 30.58%.
Consider `O=C(Nc1cc(Cl)ccc1Cl)c1cc(-c2ccccc2)[nH]n1`, for which the IC50 in [2] came to 6.2 µM. Moreover, the “inhibition (INH)” value with Rattus norvegicus [3] amounted to 45.47%; in the assay on Rattus norvegicus [4], 31.02%; with Rattus norvegicus [5], 40.16%; with Rattus norvegicus [6] it was 18.9%.
For `O=C(Nc1ccc([N+](=O)[O-])cc1)c1cc(-c2ccccc2)[nH]n1`, the midpoint of inhibition in [2], the IC50, lay at 9.8 µM. Also, the “inhibition (INH)” value is 92.56% with Rattus norvegicus [3], 89.24% in the assay with Rattus norvegicus [4], 94.31% with Rattus norvegicus [5] and 68.7% with Rattus norvegicus [6].
`COc1ccc(NC(=O)c2cc(-c3ccccc3)[nH]n2)cc1` yielded an IC50 in assay [2] of 8.1 µM. In addition, the “inhibition (INH)” value turned out to be 81.08% in the assay on Rattus norvegicus [3], 33.3% in the assay on Rattus norvegicus [4], 79.54% in the assay on Rattus norvegicus [5] and 66.44% in the assay on Rattus norvegicus [6].
For the molecule `O=C(Nc1ccc(O)cc1)c1cc(-c2ccccc2)[nH]n1`, the “inhibition (INH)” value was determined as 23.28% in the assay on Rattus norvegicus [3], 22.11% with Rattus norvegicus [4], 43.24% in the assay on Rattus norvegicus [5] and 16.64% with Rattus norvegicus [6].
Consider `O=C(Nc1ccc(Br)cc1)c1cc(-c2ccccc2)[nH]n1`, for which inhibition in assay [2] was half-maximal at 5.9 µM (IC50). Further, the “inhibition (INH)” value in the assay with Rattus norvegicus [3] was 51.4%; with Rattus norvegicus [4] it was 42.16%; in the assay on Rattus norvegicus [5], 46.31%; in the assay on Rattus norvegicus [6], 38.22%.
As to `O=C(Nc1ccc(Cl)c(F)c1)c1cc(-c2ccccc2)[nH]n1`, the midpoint of inhibition in assay [2], the IC50, lay at 3.1 µM. Further, the “inhibition (INH)” value in the assay on Rattus norvegicus [3] worked out at 90.54%; in the assay on Rattus norvegicus [4], 68.81%; in the assay with Rattus norvegicus [5] it was 72.7%; in the assay with Rattus norvegicus [6], 64.22%.
For `Cc1cc(C)c(NC(=O)c2cc(-c3ccccc3)[nH]n2)c(C)c1`, in assay [2], the 50% inhibitory concentration (IC50) was found to be 11.9 µM. Further, the “inhibition (INH)” value with Rattus norvegicus [3] is on record as 44.24%; in the assay with Rattus norvegicus [4] it was 53.65%; in the assay with Rattus norvegicus [5], 45.6%; with Rattus norvegicus [6], 26.8%.
In [2], `CC(=O)c1cccc(NC(=O)c2cc(-c3ccccc3)[nH]n2)c1` came in with a concentration for half-maximal inhibition (IC50) of 6.9 µM. The “inhibition (INH)” value in the assay on Rattus norvegicus [3] was determined as 74.32%; with Rattus norvegicus [4], 41.3%; in the assay with Rattus norvegicus [5] it was 56.7%; in the assay with Rattus norvegicus [6], 56.8%.
The corresponding values for `O=C(NCc1ccccc1)c1cc(-c2ccccc2)[nH]n1` are 9.1 µM, 48.64%, 35.48%, 53.4% and 25.66%.
As for `O=C(NCc1ccc(Cl)c(Cl)c1)c1cc(-c2ccccc2)[nH]n1`, the 50% inhibitory concentration (IC50) in assay [2] turned out to be 5.8 µM. Also, the “inhibition (INH)” value in the assay with Rattus norvegicus [3] was 27.02%; in the assay with Rattus norvegicus [4], 45.16%; with Rattus norvegicus [5], 44.31%; in the assay with Rattus norvegicus [6], 10.11%.
As for `O=C(NCc1ccc(F)cc1)c1cc(-c2ccccc2)[nH]n1`, the 50% inhibitory concentration (IC50) in [2] was 2.9 µM. Moreover, the “inhibition (INH)” value stood at 75.27% in the assay on Rattus norvegicus [3], 67.86% in the assay on Rattus norvegicus [4], 70.27% with Rattus norvegicus [5] and 54.66% with Rattus norvegicus [6].
The matching figures for `COc1ccc(CNC(=O)c2cc(-c3ccccc3)[nH]n2)cc1`: 6.1 µM, 32.43%, 41.93%, 39.77% and 16.46%.
The matching figures for `COc1ccc(CNC(=O)c2cc(-c3ccccc3)[nH]n2)cc1OC`: 5.8 µM, 43.24%, 54.83%, 46.59% and 24.8%.
The matching figures for `O=C(NCc1ccco1)c1cc(-c2ccccc2)[nH]n1`: 2.8 µM, 91.89%, 73.11%, 81.81% and 66.33%.
Turning to `COc1ccc(-c2cc(NC(=O)c3cc(-c4ccccc4)[nH]n3)no2)cc1`, the IC50 in assay [2] came to 3.2 µM. The “inhibition (INH)” value was found to be 90.54% in the assay with Rattus norvegicus [3], 68.81% in the assay with Rattus norvegicus [4], 72.72% in the assay on Rattus norvegicus [5] and 71.66% with Rattus norvegicus [6].
On to `CC(C)(C)c1cc(NC(=O)c2cc(-c3ccccc3)[nH]n2)no1`, for which the “inhibition (INH)” value in the assay with Rattus norvegicus [3] is listed as 52.8%; in the assay with Rattus norvegicus [4] it was 68.6%; in the assay with Rattus norvegicus [5] it was 70.6%; with Rattus norvegicus [6], 41.7%.
In assay [2], `O=C(Nc1ccc2[nH]c(S)nc2c1)c1cc(-c2ccccc2)[nH]n1` registered a half-maximal inhibitory concentration (IC50) of 2.9 µM. The “inhibition (INH)” value in the assay with Rattus norvegicus [3] turned out to be 91.62%; in the assay with Rattus norvegicus [4], 94.62%; in the assay with Rattus norvegicus [5], 95.45%; in the assay with Rattus norvegicus [6], 74.15%.
In turn, `O=C(Nc1nccs1)c1cc(-c2ccccc2)[nH]n1` came in with an IC50 in assay [2] of 6.8 µM. Further, the “inhibition (INH)” value in the assay with Rattus norvegicus [3] came out at 54.65%; in the assay with Rattus norvegicus [4], 45.31%; in the assay on Rattus norvegicus [5] it was 51.06%; with Rattus norvegicus [6] it was 31.4%.
The corresponding values for `O=C(NC1CC1)c1cc(-c2ccccc2)[nH]n1` are 6.2 µM, 88.13%, 69.89%, 85.22% and 55.87%.
As for `CC(NC(=O)c1cc(-c2ccccc2)[nH]n1)c1cccc2ccccc12` (configuration not stated), the “inhibition (INH)” value was found to be 74.32% in the assay with Rattus norvegicus [7], 73.86% with Rattus norvegicus [8], 50.64% with Rattus norvegicus [9] and 61.29% with Rattus norvegicus [10].
As for `O=C(Nc1ccccn1)c1cc(-c2ccccc2)[nH]n1`, in assay [2], the midpoint of inhibition, the IC50, lay at 8.9 µM. Also, the “inhibition (INH)” value in the assay on Rattus norvegicus [3] was found to be 81.08%; in the assay with Rattus norvegicus [4], 33.3%; with Rattus norvegicus [5], 79.54%; in the assay on Rattus norvegicus [6], 64.26%.
Turning to `O=C(O)Cc1ccccc1Nc1c(Cl)cccc1Cl` [DICLOFENAC SODIUM], the inhibition in vivo (usually the share of the control response that was lost under treatment) at 50 mg/kg in the assay on Rattus norvegicus [11] was 47%; in the assay on Rattus norvegicus [12], 36%; in the assay with Rattus norvegicus [13] it was 51%; with Rattus norvegicus [14] it was 23%.
